# Experiments:
# [1] = test system: Acinetobacter baumannii; assay: Growth inhibition of Acinetobacter baumannii ATCC 19606 after 48 hrs by resazurin dye based microdilution method; format: functional
# Outline: (§1)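 A. baumannii ATCC 19606 grown in tryptic soy broth, 37 °C with shaking, to mid-log (OD 0.5). Cultures treated with serial dilutions of inhibitor (DMSO stock 1 mg/100 μL), 48 h at 37 °C. Resazurin then added, 1 h at 37 °C with shaking. MIC is the lowest concentration staying blue; MBC is blue retained over 4 h, with CFU plating if needed (99.9% kill).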
# [2] = test system: Acinetobacter baumannii; assay: Bactericidal activity against multidrug-resistant Acinetobacter baumannii ATCC BAA 18002 after 48 hrs by resazurin dye based broth microdilution method; format: functional; settings: for MBC: read-out: MBC99.9
# Outline: (§2)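 Broth microdilution in tryptic soy broth. Mid-log cultures (OD600 0.5) treated with serial dilutions from a DMSO stock (1 mg per 100 μL) for 48 h at 37 °C. Resazurin (stock 0.02%) then added for 1 h at 37 °C. MIC is the lowest concentration staying blue; MBC is blue retained over 4 h (99.9% kill), with CFU plating when needed.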
# [3] = test system: Acinetobacter baumannii; assay: Bactericidal activity against Acinetobacter baumannii ATCC 19606 after 48 hrs by resazurin dye based microdilution method; format: functional; settings: for MBC: ATCC 19606 = CIP 70.34 = JCM 6841, 48 h, read-out: MBC99.9; outline: as §1
# [4] = test system: Acinetobacter baumannii; assay: Growth inhibition of multidrug-resistant Acinetobacter baumannii ATCC BAA 18002 after 48 hrs by resazurin dye based broth microdilution method; format: functional; outline: as §2
# [5] = test system: Vero; assay: Cytotoxicity against African green monkey Vero cells after 72 hrs by MTT assay; format: cell-based, Chlorocebus sabaeus
# Outline: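 Vero (ATCC CCL-81) cells in Eagle's MEM with 10% FBS and penicillin-streptomycin, in 96-well plates. Serial dilutions from 0.78 to 200 μg/mL. Tunicamycin, colistin or tobramycin as controls on each plate. Viability by MTT, giving IC50.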
# [6] = test system: Acinetobacter baumannii; assay: Antibacterial activity against Acinetobacter baumannii ATCC 19606 infected in C57BL/6 mouse assessed as survival rate at 6 mg/kg, ip administered as single dose measured for 5 days (reference value: <20%); format: functional; settings: ATCC 19606 = CIP 70.34 = JCM 6841, ip, 120 h
# Outline: (§3)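 C57BL/6 mice (n = 5 per group; 4 untreated controls) infected intraperitoneally with A. baumannii ATCC19606 grown at 37 °C and collected by centrifugation, at a dose giving 75% death. Single intraperitoneal dose (2 to 60 mg/kg) given 1 h after infection. Mice monitored for 5 days, with death as the end point; survival rate recorded.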
# [7] = test system: Klebsiella pneumoniae; assay: Growth inhibition of Klebsiella pneumoniae ATCC 8047 after 48 hrs by resazurin dye based microdilution method; format: functional; settings: ATCC 8047, 48 h; outline: as §2
# [8] = test system: Klebsiella pneumoniae; assay: Bactericidal activity against Klebsiella pneumoniae ATCC 8047 after 48 hrs by resazurin dye based microdilution method; format: functional; settings: ATCC 8047, 48 h, read-out: MBC99.9; outline: as §2
# [9] = test system: Escherichia coli; assay: Growth inhibition of Escherichia coli ATCC 10798 after 48 hrs by resazurin dye based microdilution method; format: functional; settings: ATCC 10798, 48 h; outline: as §2
# [10] = test system: Escherichia coli; assay: Bactericidal activity against Escherichia coli ATCC 10798 after 48 hrs by resazurin dye based microdilution method; format: functional; settings: ATCC 10798, 48 h, read-out: MBC99.9; outline: as §2
# [11] = test system: Pseudomonas aeruginosa; assay: Growth inhibition of Pseudomonas aeruginosa ATCC 27853 after 48 hrs by resazurin dye based microdilution method; format: functional; settings: ATCC 27853, 48 h; outline: as §2
# [12] = test system: Pseudomonas aeruginosa; assay: Bactericidal activity against Pseudomonas aeruginosa ATCC 27853 after 48 hrs by resazurin dye based microdilution method; format: functional; settings: ATCC 27853, 48 h, read-out: MBC99.9; outline: as §2
# [13] = test system: Staphylococcus aureus; assay: Growth inhibition of Staphylococcus aureus ATCC 25923 after 48 hrs by resazurin dye based microdilution method; format: functional; settings: ATCC 25923, 48 h; outline: as §2
# [14] = test system: Staphylococcus aureus; assay: Bactericidal activity against Staphylococcus aureus ATCC 25923 after 48 hrs by resazurin dye based microdilution method; format: functional; settings: ATCC 25923, 48 h, read-out: MBC99.9; outline: as §2
# [15] = test system: Acinetobacter baumannii; assay: Synergistic antibacterial activity against Acinetobacter baumannii ATCC 19606 infected in C57BL/6 mouse assessed as increase in survival rate at compound to doxycycline ratio of 35:1 administered ip as single dose measured for 5 days; format: functional; settings: ATCC 19606 = CIP 70.34 = JCM 6841, ip, 120 h; outline: as §3
# [16] = test system: Acinetobacter baumannii; assay: Potentiation of doxycycline-induced antimicrobial activity against Acinetobacter baumannii ATCC 19606 at 0.78 ug/ml in presence of 0.025 ug/ml doxycycline by microdilution broth checkerboard method; format: functional, ATCC 19606 = CIP 70.34 = JCM 6841
# Outline: (§4)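 A. baumannii ATCC 19606 in a broth microdilution checkerboard with doxycycline, 96 concentration combinations. ΣFIC = C_A/MIC_A + C_B/MIC_B, taken for wells at the growth/no-growth interface; ΣFIC <0.5 counts as synergy.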
# [17] = test system: Acinetobacter baumannii; assay: Potentiation of doxycycline-induced antimicrobial activity against Acinetobacter baumannii ATCC 19606 at 1.56 ug/ml in presence of 0.05 ug/ml doxycycline by microdilution broth checkerboard method; format: functional, ATCC 19606 = CIP 70.34 = JCM 6841; outline: as §4
# [18] = Half life in Sprague-Dawley rat liver microsomes at 500 ng/ml by LC/MS analysis; format: ADME, microsome
# Outline: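 Pooled Sprague-Dawley rat liver microsomes at 1 mg/mL protein in 100 mM phosphate, pH 7.4. Compound at 500 ng/mL final; verapamil as positive control. Pre-equilibrated 5 min at 37 °C, then 1 mM NADPH added. Triplicate samples at 0, 5, 10, 20, 30, 45 and 60 min, quenched in 4 volumes of cold methanol, analysed by LC-MS.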
# [19] = Solubility of the compound in water at 10 mg after 24 hrs by HPLC based shake flask method; format: physicochemical
# [20] = ATCC 19606 = CIP 70.34 = JCM 6841, 48 h
# [21] = Chlorocebus sabaeus, Vero, 72 h, read-out: IC50
# [22] = ATCC 19606 = CIP 70.34 = JCM 6841
compound,measurement,setting,value
NC[C@H]1O[C@H](O[C@H]2[C@H](O)[C@@H](O[C@H]3O[C@H](CO)[C@@H](O)[C@H](N)[C@H]3O)[C@H](N)C[C@@H]2N)[C@H](N)C[C@@H]1O [TOBRAMYCIN],MIC,[1]; [20],6.25 µg/mL
same,MBC,[2],> 25 µg/mL
same,MBC,[3],12.5 µg/mL
same,MIC,"[4]; ATCC BAA 18002, 48 h",> 25 µg/mL
same,IC50,[5]; [21],> 200 µg/mL
same,survival at 6 mg/kg,[6],100%
CCCCCCCCCCCCC/C=C/C(=O)N[C@H]1[C@H](O[C@H]2O[C@H](CO)[C@@H](O)[C@H](O)[C@H]2NC(C)=O)O[C@H](CC(O)[C@H]2O[C@@H](n3ccc(=O)[nH]c3=O)[C@H](O)[C@@H]2O)[C@H](O)[C@@H]1O (stereo partly drawn),IC50,[5]; [21],0.2 µg/mL
COLISTIN [listing 1 of 2 here],MIC,[1]; [22],3.13 µg/mL
same,MBC99.9,[2],25 µg/mL
same,MBC99.9,[3]; [22],6.25 µg/mL
same,MIC,[4],> 12.5 µg/mL
C=C[C@]1(C)C[C@@H](OC(=O)CSC(C)(C)CNC(=O)[C@H](NCCN)C(C)C)[C@]2(C)[C@H](C)CC[C@]3(CC[C@@H](O)[C@H]32)[C@@H](C)[C@@H]1O,MBC,[2],> 12.5 µg/mL
same,MIC,"[4]; ATCC BAA 18002, 48 h",3.15 µg/mL
C=C[C@]1(C)C[C@@H](OC(=O)CSC(C)(C)CNC(=O)[C@H](NC(=O)CN)C(C)C)[C@]2(C)[C@H](C)CC[C@]3(CC[C@@H](O)[C@H]32)[C@@H](C)[C@@H]1O,MIC,[1]; [20],3.13 µg/mL
same,MBC,[2],> 12.5 µg/mL
same,MIC,"[4]; ATCC BAA 18002, 48 h",3.13 µg/mL
C[C@H]1c2cccc(O)c2C(=O)C2=C(O)[C@]3(O)C(=O)C(C(N)=O)=C(O)[C@@H](N(C)C)[C@@H]3[C@@H](O)[C@@H]21.O [DOXYCYCLINE],MIC,[1]; [20],0.3 µg/mL
same,MBC,[3],0.4 µg/mL
same,MIC,"[4]; ATCC BAA 18002, 48 h",> 25 µg/mL
same,MIC,[7],0.25 µg/mL
same,MBC,[8],0.78 µg/mL
same,MIC,[9],3.13 µg/mL
same,MBC,[10],6.25 µg/mL
same,MIC,[11],12.5 µg/mL
same,MBC,[12],25 µg/mL
same,MIC,[13],3.13 µg/mL
same,MBC,[14],12.5 µg/mL
same,ED50,[15],< 2 mg/kg
C=C[C@]1(C)C[C@@H](OC(=O)CSC(C)(C)CNC(=O)[C@H](N)C(C)C)[C@]2(C)[C@H](C)CC[C@]3(CCC(=O)[C@H]32)[C@@H](C)[C@@H]1O [VALNEMULIN],MIC,[1]; [20],3.13 µg/mL
same,MBC,[2],25 µg/mL
same,MBC,[3],12.5 µg/mL
same,MIC,"[4]; ATCC BAA 18002, 48 h",6.25 µg/mL
same,fractional inhibitory concentration index (FICI),[16],0.375
same,fractional inhibitory concentration index (FICI),[17],0.375
same,t1/2,[18],34.8 s
same,IC50,[5]; [21],14.9 µg/mL
same,solubility,[19],Soluble
COLISTIN [listing 2 of 2 here],IC50,[5]; vero,> 200 µg/mL
